Calls of active or inactive are those of the source. The rule behind the calls is not given here.
What was measured:
BT-549 = assay: Growth inhibition of human BT549 cells by NCI anti-cancer screening method; type: functional
CCRF-CEM = assay: Growth inhibition of human CCRF-CEM cells by NCI anti-cancer screening method; type: functional
IGROV-1 = assay: Growth inhibition of human IGROV1 cells by NCI anti-cancer screening method; type: functional
NCI-H226 = assay: Growth inhibition of human NCI-H226 cells by NCI anti-cancer screening method; type: functional
COLO 205 = assay: Growth inhibition of human COLO205 cells by NCI anti-cancer screening method; type: functional
A-375 [1] = assay: Induction of apoptosis in human A375 cells assessed as sub-G1 phase accumulation at 4 uM after 24 hrs by propidium iodide staining based flow cytometry; type: functional
Method in brief: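 A375 cells (5×10^5 per 60 mm dish) were grown 24 h, then treated 24 h at 0–4 µM. Cells were harvested with trypsin-EDTA, fixed in ice-cold 70% ethanol for 30 min at 4 °C, treated with RNase A (1 mg/ml) for 30 min at 37 °C, and stained with propidium iodide. Cell-cycle distribution, including the sub-G1 fraction, was measured by flow cytometry. DMSO-exposed cells were the control.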

T47D = assay: Growth inhibition of human T47D cells by NCI anti-cancer screening method; type: functional
A-375 [2] = assay: Decrease in Bcl-2 mRNA expression in human A375 cells at 4 uM after 24 hrs by RT-PCR
LOX IMVI = assay: Growth inhibition of human LOXIMVI cells by NCI anti-cancer screening method; type: functional
HCC 2998 = assay: Growth inhibition of human HCC2998 cells by NCI anti-cancer screening method; type: functional
PC-3 = assay: Growth inhibition of human PC3 cells by NCI anti-cancer screening method; type: functional
UACC-62 = assay: Growth inhibition of human UACC62 cells by NCI anti-cancer screening method; type: functional
A-375 [3] = assay: Inhibition of NF-kappaB signaling in human A375 cells at 4 uM after 24 hrs by Western blot; type: cell-based
Method in brief: (§1)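 A375 cells (DMEM, 10% FCS, 37 °C, 5% CO2) were treated at 4 µM for 24 h. Lysates were loaded at 30 µg protein/lane on 12% SDS-PAGE and transferred to PVDF. Membranes were blocked 2 h in TBST, incubated with primary antibody overnight at 4 °C (p53 1:100, p27 1:500, NF-κB p65 1:500), then HRP secondary 1 h, with chemiluminescent detection. β-actin was the loading control; untreated and DMSO controls were run.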

SF-268 = assay: Growth inhibition of human SF268 cells by NCI anti-cancer screening method; type: functional
A549 = assay: Growth inhibition of human A549 cells by NCI anti-cancer screening method; type: functional
UO-31 = assay: Growth inhibition of human UO31 cells by NCI anti-cancer screening method; type: functional
U-251 = assay: Growth inhibition of human U251 cells by NCI anti-cancer screening method; type: functional
ACHN = assay: Growth inhibition of human ACHN cells by NCI anti-cancer screening method; type: functional
OVCAR-8 = assay: Growth inhibition of human OVCAR8 cells by NCI anti-cancer screening method; type: functional
NCI/ADR-RES = assay: Growth inhibition of human NCI/ADR-RES cells by NCI anti-cancer screening method; type: functional
HCT-116 = assay: Growth inhibition of human HCT116 cells by NCI anti-cancer screening method; type: functional
Malme-3M = assay: Growth inhibition of human MALME-3M cells by NCI anti-cancer screening method; type: functional
SF-539 = assay: Growth inhibition of human SF539 cells by NCI anti-cancer screening method; type: functional
SK-MEL-28 = assay: Growth inhibition of human SK-MEL-28 cells by NCI anti-cancer screening method; type: functional
A-375 [4] = assay: Decrease in CDK2 protein expression in human A375 cells at 4 uM after 24 hrs by Western blot; type: functional, cell-based
Method in brief: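 A375 cells treated at 4 µM for 24 h, lysed, protein quantified by Bradford. 30 µg/lane run on 12% SDS-PAGE and transferred to PVDF. Blocked 2 h in TBST with 5% blocker. Probed with rabbit polyclonal CDK2 antibody (1:500) overnight at 4 °C, then HRP secondary (1:2000) 1 h. Chemiluminescent detection; β-tubulin loading control; untreated and DMSO controls.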

A-375 [5] = assay: Cell cycle arrest in human A375 cells assessed as decrease in G2/M phase at 4 uM after 24 hrs by propidium iodide staining based flow cytometry; type: functional; parameters: scale not given: the % may be the effect or the level left
Method in brief: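 A375 melanoma cells (DMEM, 10% FCS, 37 °C, 5% CO2) seeded at 5×10^5 per dish and grown 24 h, then exposed to 0–4 µM for 24 h. Harvested with trypsin-EDTA, fixed in ice-cold 70% ethanol, RNase A treated (1 mg/ml, 37 °C, 30 min), stained with propidium iodide and analysed by flow cytometry for phase distribution.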

OVCAR-3 = assay: Growth inhibition of human OVCAR3 cells by NCI anti-cancer screening method; type: functional
SW-620 = assay: Growth inhibition of human SW620 cells by NCI anti-cancer screening method; type: functional
786-0 = assay: Growth inhibition of human 786-0 cells by NCI anti-cancer screening method; type: functional
NCI-H23 = assay: Growth inhibition of human NCI-H23 cells by NCI anti-cancer screening method; type: functional
A-375 [6] = assay: Increase in p53 protein expression in human A375 cells at 4 uM after 24 hrs by Western blot; type: functional, cell-based; method in brief: as §1
A-375 [7] = assay: Increase in cytochrome C release in human A375 cells at 4 uM after 24 hrs by Western blot; type: functional, cell-based
Method in brief: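 Western blot of A375 cell lysates after 24 h exposure at 4 µM, with 30 µg protein/lane on 12% SDS-PAGE and transfer to PVDF. Probed overnight at 4 °C with anti-cytochrome c (1:500), then HRP secondary and chemiluminescence. β-actin was the loading control; untreated and DMSO-only cells served as controls.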

TK-10 = assay: Growth inhibition of human TK10 cells by NCI anti-cancer screening method; type: functional
SN12C = assay: Growth inhibition of human SN12C cells by NCI anti-cancer screening method; type: functional
NCI-H460 = assay: Growth inhibition of human NCI-H460 cells by NCI anti-cancer screening method; type: functional

COc1cc2c(cc1OCCCCCOc1ccc(-n3c(C)nc4ccccc4c3=O)cc1)N=C[C@@H]1CCCN1C2=O
GI50 (BT-549): 110 nM | GI50 (CCRF-CEM): 160 nM | GI50 (IGROV-1): 180 nM | GI50 (NCI-H226): 160 nM | GI50 (COLO 205): 180 nM | Activity (A-375 [1]): 31.52% | GI50 (T47D): 170 nM | Decrease in Bcl-2 mRNA expression (A-375 [2]): Active | GI50 (LOX IMVI): 150 nM | GI50 (HCC 2998): 260 nM | GI50 (PC-3): 290 nM | GI50 (UACC-62): 160 nM | inhibition (A-375 [3]): Active | GI50 (SF-268): 260 nM | GI50 (A549): 230 nM | GI50 (UO-31): 360 nM | GI50 (U-251): 160 nM | GI50 (ACHN): 290 nM | GI50 (OVCAR-8): 340 nM | GI50 (NCI/ADR-RES): 1730 nM | GI50 (HCT-116): 150 nM | GI50 (Malme-3M): 230 nM | GI50 (SF-539): 220 nM | GI50 (SK-MEL-28): 200 nM | Activity (A-375 [4]): Active | Activity (A-375 [5]): 9.15% | GI50 (OVCAR-3): 200 nM | GI50 (SW-620): 160 nM | GI50 (786-0): 170 nM | GI50 (NCI-H23): 230 nM | Activity (A-375 [6]): Active | Activity (A-375 [7]): Active | GI50 (TK-10): 310 nM | GI50 (SN12C): 240 nM | GI50 (NCI-H460): 200 nM

Reference: ChEMBL document CHEMBL1811823, “Quinazolinone linked pyrrolo[2,1-c][1,4]benzodiazepine (PBD) conjugates: Design, synthesis and biological evaluation as potential anticancer agents” (2010)
